Assay results from ChEMBL document CHEMBL4765236, “Insights into the Antimicrobial Activity and Cytotoxicity of Engineered α-Helical Peptide Amphiphiles” (J Med Chem, 2016).
Activity calls are given as the source filed them. The calls are words filed in the database; no cut-off is given here.

How the values were obtained:
Cell membrane [1] = test: Induction of inner membrane permeabilization in Escherichia coli O157:H7 CICC 21530 assessed as cytoplasmic beta-galactosidase release at 1 times MIC using ONPG as substrate by […]; format: subcellular
Staphylococcus aureus [2] = test: Antibacterial activity against Staphylococcus aureus ATCC 29213 assessed as bacterial growth inhibition incubated for 18 to 24 hrs in presence of 4.5 mM KCl by microtiter broth dilution method (reference value: 0.43 to > 71.5 uM); format: functional; settings: time 18-24 hrs
Salmonella typhimurium = test: Antibacterial activity against Salmonella typhimurium CMCC 51005 assessed as bacterial growth inhibition incubated for 18 to 24 hrs by microtiter broth dilution method; format: functional, Salmonella enterica subsp. enterica serovar Typhimurium; settings: Salmonella enterica, time 18-24 hrs
Summary of the method: (§1)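 Log-phase cells (grown overnight at 37 °C, subcultured in MHB) diluted to 10^5 CFU/mL in MHB and mixed 1:1 with serial peptide dilutions prepared in 0.01% acetic acid/0.2% BSA. Incubated 37 °C for 18-24 h. MIC is the lowest concentration giving no growth by OD492. Reported as the average of 3-5 independent experiments.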

Micrococcus luteus = test: Antibacterial activity against Micrococcus luteus CMCC 28001 assessed as bacterial growth inhibition incubated for 18 to 24 hrs by microtiter broth dilution method; format: functional; settings: time 18-24 hrs; summary of the method: as §1
Listeria monocytogenes [3] = test: Antibacterial activity against Listeria monocytogenes CICC 21633 assessed as bacterial growth inhibition incubated for 18 to 24 hrs by microtiter broth dilution method; format: functional; settings: time 18-24 hrs; summary of the method: as §1
Staphylococcus aureus [4] = test: Antibacterial activity against Staphylococcus aureus ATCC 29213 assessed as bacterial growth inhibition incubated for 18 to 24 hrs in presence of 150 mM NaCl by microtiter broth dilution method (reference value: 0.43 to > 71.5 uM); format: functional; settings: time 18-24 hrs
Listeria monocytogenes [5] = test: Antibacterial activity against Listeria monocytogenes CICC 21662 assessed as bacterial growth inhibition incubated for 18 to 24 hrs by microtiter broth dilution method; format: functional; settings: time 18-24 hrs; summary of the method: as §1
HepG2 = test: Cytotoxicity against human HepG2 cells assessed as reduction in cell viability incubated for 24 hrs by MTT assay; format: functional, cell-based
Summary of the method: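 HepG2 survival measured by MTT assay over a peptide range of 0.25-64 µM.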

Pseudomonas fluorescens = test: Antibacterial activity against Pseudomonas fluorescens CICC 21620 assessed as bacterial growth inhibition incubated for 18 to 24 hrs by microtiter broth dilution method; format: functional; settings: time 18-24 hrs; summary of the method: as §1
Escherichia coli [6] = test: Antibacterial activity against Escherichia coli O157:H7 CICC 21530 assessed as bacterial growth inhibition incubated for 18 to 24 hrs in presence of 4 mM FeCl3 by microtiter broth dilution method (reference value: 0.85 to > 71.5 uM); format: functional; settings: time 18-24 hrs
Cell membrane [7] = test: Induction of outer membrane permeabilization in Escherichia coli O157:H7 CICC 21530 assessed as increase in fluorescence intensity by NPN-dye based fluorescence assay; format: subcellular; settings: dose 0.625-7.5 µM
Escherichia coli [8] = test: Bactericidal activity against Escherichia coli O157:H7 CICC 21530 assessed as bacterial killing at 1 times MIC by time kill assay; format: functional, organism-based; settings: time 1085.0 min, TDE = time-dependent effect
[9] = Therapeutic index, ratio of MHC10 for human RBC to geometric mean of peptide MIC for Escherichia coli O157:H7 CICC 21530; format: toxicity; settings: human red blood cells (RBC), pooled result: one value given for 11 cell lines, strains, targets or settings, read-out: TI
Summary of the method: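 Therapeutic index = MHC (peptide concentration giving 10% hemolysis of human RBCs, 1 h, 37 °C, A540) divided by geometric mean of MICs from broth microdilution (10^5 CFU/mL in MHB, 37 °C, 18-24 h, OD492).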

Shigella flexneri = test: Antibacterial activity against Shigella flexneri CMCC 51571 assessed as bacterial growth inhibition incubated for 18 to 24 hrs by microtiter broth dilution method; format: functional; settings: time 18-24 hrs; summary of the method: as §1
Salmonella enteritidis = test: Antibacterial activity against Salmonella enteritidis CICC 21527 assessed as bacterial growth inhibition incubated for 18 to 24 hrs by microtiter broth dilution method; format: functional, Salmonella enterica subsp. enterica serovar Enteritidis; settings: Salmonella enterica, time 18-24 hrs; summary of the method: as §1
Staphylococcus aureus [10] = test: Antibacterial activity against Staphylococcus aureus ATCC 29213 assessed as bacterial growth inhibition incubated for 18 to 24 hrs in presence of 2 mM CaCl2 by microtiter broth dilution method (reference value: 0.43 to > 71.5 uM); format: functional; settings: time 18-24 hrs
Staphylococcus aureus [11] = test: Bactericidal activity against Staphylococcus aureus ATCC 29213 assessed as bacterial killing at 1 times MIC by time kill assay; format: functional, organism-based; settings: time 1085.0 min, TDE = time-dependent effect
Summary of the method: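 Log-phase S. aureus 29213 exposed to peptide at 1 × MIC in 10 mM PBS pH 7.4 at 37 °C for 0-90 min. Aliquots taken at fixed intervals, diluted and plated on nutrient agar, and colonies counted after 18 h at 37 °C. Average of three independent assays.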

Escherichia coli [12] = test: Antibacterial activity against Escherichia coli O157:H7 CICC 21530 assessed as bacterial growth inhibition incubated for 18 to 24 hrs by microtiter broth dilution method; format: functional; settings: time 18-24 hrs
Summary of the method: (§2)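 Log-phase bacteria grown at 37 °C in MHB, diluted to 10^5 CFU/mL, mixed 1:1 with serial peptide dilutions (peptide diluted in 0.01% acetic acid, 0.2% BSA); 37 °C for 18-24 h. MIC read by OD492 as lowest concentration giving no growth; mean of 3-5 independent experiments.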

Staphylococcus aureus [13] = test: Antibacterial activity against Staphylococcus aureus ATCC 29213 assessed as bacterial growth inhibition incubated for 18 to 24 hrs in presence of 1 mM MgCl2 by microtiter broth dilution method (reference value: 0.43 to > 71.5 uM); format: functional; settings: time 18-24 hrs
Escherichia coli [14] = test: Antibacterial activity against Escherichia coli ATCC 25922 assessed as bacterial growth inhibition incubated for 18 to 24 hrs by microtiter broth dilution method; format: functional; settings: time 18-24 hrs; summary of the method: as §1
RAW264.7 = test: Cytotoxicity against mouse RAW264.7 cells assessed as increase in cell viability at 64 uM incubated for 24 hrs by MTT assay relative to control; format: cell-based; settings: raw264.7, 24 h
Summary of the method: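 RAW264.7 macrophages were grown in DMEM with 10% FBS, 2 mM glutamine and penicillin/streptomycin at 37 °C in 5% CO2. Cells seeded at 1.0-2.0 × 10^4 per well and treated with peptide (final 0.25-64 µM) for 24 h at 37 °C. MTT at 0.5 mg/mL added for 4 h, formazan dissolved in DMSO, read at 570 nm.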

Salmonella enterica = test: Antibacterial activity against Salmonella choleraesuis ATCC 13312 assessed as bacterial growth inhibition incubated for 18 to 24 hrs by broth dilution method; format: functional; settings: time 18-24 hrs; summary of the method: as §2
Staphylococcus aureus [15] = test: Antibacterial activity against methicillin resistant Staphylococcus aureus ATCC 43300 assessed as bacterial growth inhibition incubated for 18 to 24 hrs by microtiter broth dilution method; format: functional; settings: time 18-24 hrs; summary of the method: as §2
Staphylococcus aureus [16] = test: Antibacterial activity against Staphylococcus aureus ATCC 29213 assessed as bacterial growth inhibition incubated for 18 to 24 hrs in presence of […] by microtiter broth dilution method (reference value: 0.43 to > 71.5 uM); format: functional; settings: time 18-24 hrs
Bacillus cereus = test: Antibacterial activity against Bacillus cereus CMCC 63301 assessed as bacterial growth inhibition incubated for 18 to 24 hrs by microtiter broth dilution method; format: functional; settings: time 18-24 hrs; summary of the method: as §1

Row | Substance | Activity (Cell membrane [1]) | MIC (Staphylococcus aureus [2]) [µM] | MIC (Salmonella typhimurium) [µM] | MIC (Micrococcus luteus) [µM] | MIC (Listeria monocytogenes [3]) [µM] | MIC (Staphylococcus aureus [4]) [µM] | MIC (Listeria monocytogenes [5]) [µM] | Activity (HepG2) | MIC (Pseudomonas fluorescens) [µM] | MIC (Escherichia coli [6]) [µM] | Activity (Escherichia coli [8]) | selectivity ratio [9] | MIC (Shigella flexneri) [µM] | MIC (Salmonella enteritidis) [µM] | MIC (Staphylococcus aureus [10]) [µM] | Activity (Staphylococcus aureus [11]) | MIC (Escherichia coli [12]) [µM] | MIC (Staphylococcus aureus [13]) [µM] | MIC (Escherichia coli [14]) [µM] | Activity (RAW264.7) [%] | other results
1 | H-WGRAFSRGVRRLARGGRG-NH2 | inactive | > 63.5 | > 63.5 | > 63.5 | 31.8 | > 63.5 | 15.9 | Dose-dependent effect | > 63.5 | > 63.5 | Tde | 4.26 | 15.9 | > 63.5 | > 63.5 | Tde | 7.94 | > 63.5 | 31.8 | 85.48 | Activity (Cell membrane [7]): Dose-dependent effect; MIC (Salmonella enterica): 15.9 µM; MIC (Staphylococcus aureus [15]): > 63.5 µM; MIC (Staphylococcus aureus [16]): > 63.5 µM; MIC (Bacillus cereus): > 63.5 µM
2 | H-WLRAFRRLVRRLARGLRR-NH2 | Active | 0.21 | 6.81 | 0.43 | 0.21 | 1.7 | 0.21 | Dose-dependent effect | 0.43 | 6.81 | Tde | 20.5 | 0.43 | 6.81 | 0.43 | Tde | 0.85 | 0.21 | 1.7 | 40.73 | IC50 (HepG2; HepG2, 24 h): 32 µM; Activity (Cell membrane [7]): Dose-dependent effect; MIC (Salmonella enterica): 1.7 µM; MIC (Staphylococcus aureus [15]): 0.85 µM; MIC (Staphylococcus aureus [16]): 55 µM; MIC (Bacillus cereus): 0.85 µM
3 | H-WGRAFSAGVHRLANGGNG-NH2 | inactive | > 70.1 | > 70.1 | > 70.1 | > 70.1 | > 70.1 | > 70.1 | Dose-dependent effect | > 70.1 | > 70.1 | Tde | 1 | > 70.1 | > 70.1 | > 70.1 | Tde | > 70.1 | > 70.1 | > 70.1 | 77.58 | Activity (Cell membrane [7]): Dose-dependent effect; MIC (Salmonella enterica): > 70.1 µM; MIC (Staphylococcus aureus [15]): > 70.1 µM; MIC (Staphylococcus aureus [16]): > 70.1 µM; MIC (Bacillus cereus): > 70.1 µM
4 | H-WLRAFRRLVRRLARLLRR-NH2 | inactive | 1.66 | > 53.2 | 13.3 | 3.32 | 26.6 | 3.32 | Dose-dependent effect | 53.2 | > 53.2 | Tde | 4.83 | 1.66 | > 53.2 | 13.3 | Tde | 3.32 | 0.83 | 13.3 | 48.25 | Activity (Cell membrane [7]): Dose-dependent effect; MIC (Salmonella enterica): 13.3 µM; MIC (Staphylococcus aureus [15]): 3.32 µM; MIC (Staphylococcus aureus [16]): > 53.2 µM; MIC (Bacillus cereus): 53.2 µM
5 | H-WGRAFSAGVHRLARGGRG-NH2 | inactive | > 67 | > 67 | > 67 | 67 | > 67 | 33.5 | Dose-dependent effect | > 67 | > 67 | Tde | 1.55 | > 67 | > 67 | > 67 | Tde | 16.8 | > 67 | > 67 | 87.22 | Activity (Cell membrane [7]): Dose-dependent effect; MIC (Salmonella enterica): 33.5 µM; MIC (Staphylococcus aureus [15]): > 67 µM; MIC (Staphylococcus aureus [16]): > 67 µM; MIC (Bacillus cereus): > 67 µM
6 | H-WGRAFRRGVRRLARGGRR-NH2 | inactive | 7.33 | > 58.6 | 7.33 | 7.33 | 14.7 | 7.33 | Dose-dependent effect | 29.3 | > 58.6 | Tde | 7.51 | 7.33 | > 58.6 | 7.33 | Tde | 3.67 | 3.67 | 14.7 | 74.8 | Activity (Cell membrane [7]): Dose-dependent effect; MIC (Salmonella enterica): 14.7 µM; MIC (Staphylococcus aureus [15]): 14.7 µM; MIC (Staphylococcus aureus [16]): > 58.6 µM; MIC (Bacillus cereus): 14.7 µM
7 | H-WGEAFSAGVHRLANGGNG-NH2 | inactive | > 71.2 | > 71.2 | > 71.2 | > 71.2 | > 71.2 | > 71.2 | Dose-dependent effect | > 71.2 | > 71.2 | Tde | 1 | > 71.2 | > 71.2 | > 71.2 | Tde | > 71.2 | > 71.2 | > 71.2 | 73.62 | MIC (Salmonella enterica): > 71.2 µM; MIC (Staphylococcus aureus [15]): > 71.2 µM; MIC (Staphylococcus aureus [16]): > 71.2 µM; MIC (Bacillus cereus): > 71.2 µM
8 | H-WGRAFRRLVRRLARGLRR-NH2 | inactive | 0.87 | 13.9 | 27.9 | 1.74 | 6.97 | 1.74 | Dose-dependent effect | 55.8 | > 55.8 | Tde | 10.3 | 3.49 | > 55.8 | 3.49 | Tde | 6.97 | 1.74 | 27.9 | 64.79 | Activity (Cell membrane [7]): Dose-dependent effect; MIC (Salmonella enterica): 13.9 µM; MIC (Staphylococcus aureus [15]): 6.97 µM; MIC (Staphylococcus aureus [16]): > 55.8 µM; MIC (Bacillus cereus): 55.8 µM
